H69AR growth 86K = growth inhibitors of human H69AR lung tumor cells. H69AR lung tumor viability, ATP luminescence, 72 h; stronger effect = lower value. viability, % at 10 µM. actives 6% (n = 85,000);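 active means viability at or below 40%; inactive means viability above 40%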;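 further: multidrug resistant small cell line overexpressing MRP-1 efflux transporter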
Fibroblast inh = blocks proliferation of human lung fibroblasts; viability, % at 10 µM; actives 1.1% (n = 85,000); AID 719; LL 47 human lung fibroblast viability, ATP luminescence; stronger effect = lower value;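 active means viability at or below 50% in the single dose screen; inactive means viability above 50%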;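 further: compound exposure lasted 72 h before the ATP readout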
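Signal: luminescent ATP detection, CellTiter-Glo; assay system: LL 47 human lung fibroblasts; input: 1,150 cells/well; incubation: overnight cell rest, 72 h compound treatment at 37 °C; measure: % viability versus median cells-only luminescence; medium: IMEM growth medium with 15% fetal bovine serum; dosing: compound addition at 0.1% DMSO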
HUVEC prolif 384 = blocks proliferation of human endothelial cells | viability, % at 10 µM (by protocol) | AID 648 | actives 1.1% (n = 86,000) | HUVEC proliferation, CellTiter-Glo luminescence, 72 h; stronger effect = lower value;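 active means viability at or below 30%; inactive means viability above 30%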
Jurkat viability = cytotoxicity toward Jurkat cells | Jurkat E6.1 viability, ATP luminescence, 48 h | inhibition, % at 4 µM | actives 1.2% (n = 56,000) | AID 463;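 active means inhibition above the mean inhibition of all tested compounds plus 3 SD, cut at about 28% in these data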
Hits are given with their value. Rows were chosen to be rich in hits. Some 6.4% of all compounds tested hit in one or more screens of this group.

For CCc1nc(SCC(=O)c2cccs2)c2oc3ccccc3c2n1 the results were H69AR growth 86K inactive, Fibroblast inh inactive and HUVEC prolif 384 inactive.
Screening COc1cc(C(=O)Nc2nc(OC)c(-c3ccccc3)c(OC)n2)cc(OC)c1OC returned H69AR growth 86K 32, Fibroblast inh inactive, HUVEC prolif 384 inactive and Jurkat viability inactive.
For CCOC(=O)C1=C(O)/C(=C/c2ccc(CNC(=O)C(=O)Nc3ccc(C)cc3)o2)N=C1C the results were H69AR growth 86K 36.2, Fibroblast inh 7.4 and HUVEC prolif 384 2.3.
Screening CCOC(=O)c1ccccc1NC(=O)c1cn(CC)c2nc(C)ccc2c1=O returned H69AR growth 86K inactive, Fibroblast inh inactive, HUVEC prolif 384 inactive and Jurkat viability inactive.
Screening COc1ccc(-n2c(COc3ccc(Cl)cc3)nnc2SCc2ccc(C#N)cc2)cc1 returned H69AR growth 86K 32, Fibroblast inh inactive and HUVEC prolif 384 inactive.
For Cn1c(-c2sc3cc(C(F)(F)F)cnc3c2-c2cccnc2)n[nH]c1=S the results were H69AR growth 86K 32, Fibroblast inh inactive and HUVEC prolif 384 inactive.
O=[N+]([O-])c1cc(S(=O)(=O)C(F)(F)F)ccc1Sc1nc2ccccc2[nH]1 was read as H69AR growth 86K 1.7, Fibroblast inh 12.1 and HUVEC prolif 384 18.3.
CCC(Cc1ccccc1)NC(=O)CSc1ccsc1[N+](=O)[O-] (configuration not stated) was read as H69AR growth 86K inactive, Fibroblast inh inactive and HUVEC prolif 384 inactive.
`O=C(Nc1c(C(=O)N2CCOCC2)cnn1-c1ccccc1Cl)c1ccco1` gave H69AR growth 86K inactive, Fibroblast inh inactive, HUVEC prolif 384 inactive and Jurkat viability inactive.
`COCCCNC(=O)c1ccc2c(=O)n(Cc3ccc4c(c3)OCO4)c(=S)[nH]c2c1` gave H69AR growth 86K inactive, Fibroblast inh inactive and HUVEC prolif 384 22.
For CN1CCN(Cn2cc(/C=C/C(=O)c3ccccc3)c3ccccc32)CC1 the results were H69AR growth 86K 12, Fibroblast inh inactive and HUVEC prolif 384 inactive.
`CCOC(=O)c1nnn(-c2nonc2N)c1CN1CCc2ccccc2C1` gave H69AR growth 86K inactive, Fibroblast inh inactive, HUVEC prolif 384 inactive and Jurkat viability inactive.
Screening CC1C2=C(CCCC2=O)N(c2cccc3ccccc23)C2=C1C(=O)CCC2 returned H69AR growth 86K inactive, Fibroblast inh inactive and HUVEC prolif 384 inactive.
`CCOCCCNC(=O)C(Cc1ccccc1)NC(=O)c1ccco1` (configuration not stated) gave H69AR growth 86K inactive, Fibroblast inh inactive, HUVEC prolif 384 inactive and Jurkat viability inactive.
Screening CCOC(=O)c1ccc(NC2OC(=O)c3ccccc32)cc1 (configuration not stated) returned H69AR growth 86K inactive, Fibroblast inh inactive, HUVEC prolif 384 inactive and Jurkat viability inactive.
CCOC(=O)N1CCN(C(=O)c2ccc3c(=O)n(Cc4ccccc4OC)c(=S)[nH]c3c2)CC1 was read as H69AR growth 86K 34, Fibroblast inh inactive and HUVEC prolif 384 inactive.
Cc1cccc(NC(=O)c2c(O)c3cccc4c3n(c2=O)CC4)c1 was read as H69AR growth 86K inactive, Fibroblast inh inactive and HUVEC prolif 384 inactive.
For CCOC(=O)N1CCN(C(=O)CSCC(=O)N=c2sc3ccccc3n2C)CC1 the results were H69AR growth 86K inactive, Fibroblast inh inactive and HUVEC prolif 384 inactive.
Screening Cc1c(Cl)cccc1N1CC(C(=O)Nc2nccs2)CC1=O (configuration not stated) returned H69AR growth 86K inactive, Fibroblast inh inactive, HUVEC prolif 384 inactive and Jurkat viability inactive.
`Cn1nc(-c2ccc(Cl)cc2)c2cc(C(=O)NCC3CCCO3)sc21` (configuration not stated) gave H69AR growth 86K inactive, Fibroblast inh inactive, HUVEC prolif 384 inactive and Jurkat viability inactive.
`C=CCn1c(SCc2c(C)noc2C)nc2sc3c(c2c1=O)CCCC3` gave H69AR growth 86K 28, Fibroblast inh inactive and HUVEC prolif 384 inactive.
`CC(C)c1ccc(NC(=O)N(CCc2nc3ccccc3[nH]2)C2CCCC2)cc1` gave H69AR growth 86K 32, Fibroblast inh inactive and HUVEC prolif 384 inactive.
For CCCC(=O)Nc1ccc(-c2nc3cc(C)c(C)cc3o2)c(O)c1 the results were H69AR growth 86K inactive, Fibroblast inh inactive, HUVEC prolif 384 inactive and Jurkat viability inactive.
For O=C(CSc1ncnc2c1oc1ccccc12)Nc1cccc(C(F)(F)F)c1 the results were H69AR growth 86K 16.6, Fibroblast inh inactive, HUVEC prolif 384 inactive and Jurkat viability inactive.
Screening C[C@@H]1C[C@H](Nc2ccccc2)c2ccccc2N1C(=O)c1cccnc1 returned H69AR growth 86K 19.5, Fibroblast inh inactive and HUVEC prolif 384 inactive.
For COC(=O)c1ccccc1NC(=O)c1ccc2c(c1)C(=O)N(Cc1ccco1)C2=O the results were H69AR growth 86K 11, Fibroblast inh inactive, HUVEC prolif 384 inactive and Jurkat viability inactive.
Screening CCc1ccccc1N(C(=O)CCC(=O)Nc1cc(C)on1)C(C(=O)NC1CCCC1)c1ccco1 (configuration not stated) returned H69AR growth 86K inactive, Fibroblast inh inactive, HUVEC prolif 384 inactive and Jurkat viability inactive.
`COc1ccc(C(=O)C(CN2CCOCC2)c2ccccc2)cc1F` (configuration not stated) gave H69AR growth 86K 1.9, Fibroblast inh 14.8, HUVEC prolif 384 inactive and Jurkat viability 95.5.
`Cc1cccc(Nc2ncc3c(n2)CC(c2ccco2)CC3=O)c1` (configuration not stated) gave H69AR growth 86K 30, Fibroblast inh inactive, HUVEC prolif 384 inactive and Jurkat viability inactive.
Screening CCNc1nc(NC(C)C)nc(N(C#N)CCOc2ccccc2)n1 returned H69AR growth 86K 27.4, Fibroblast inh inactive and HUVEC prolif 384 inactive.
`CCN(CC)C(=O)C1CC(=O)N(c2ccc(F)c(Cl)c2)C1` (configuration not stated) gave H69AR growth 86K inactive, Fibroblast inh inactive, HUVEC prolif 384 inactive and Jurkat viability inactive.
`CCN(CC)S(=O)(=O)c1cc(C(=O)Nc2nncs2)c(Cl)cc1Cl` gave H69AR growth 86K inactive, Fibroblast inh inactive, HUVEC prolif 384 inactive and Jurkat viability inactive.
For CC1(C)CC(=O)C2=C(C1)OC1=C(C(=O)CC(C)(C)C1)C2c1ccc(O)cc1O the results were H69AR growth 86K 2.2, Fibroblast inh 17, HUVEC prolif 384 25 and Jurkat viability 96.
For COc1cccc(/C=C/C(=O)c2ccc[nH]2)c1 the results were H69AR growth 86K 19.0, Fibroblast inh inactive and HUVEC prolif 384 inactive.
Screening CCOc1ccccc1-c1nc(C(N)=O)c2[nH]c(=O)n(-c3cccc(C)c3)c2n1 returned H69AR growth 86K 32.7, Fibroblast inh inactive, HUVEC prolif 384 inactive and Jurkat viability inactive.
`CN1C(=O)C(O)(CC(=O)c2ccc(F)cc2)c2cc(Br)ccc21` (configuration not stated) gave H69AR growth 86K 25, Fibroblast inh inactive, HUVEC prolif 384 inactive and Jurkat viability inactive.
Screening COc1ccc(CC(C)N2CCN(c3cccc(C(F)(F)F)c3)CC2)cc1OC (configuration not stated) returned H69AR growth 86K inactive, Fibroblast inh inactive and HUVEC prolif 384 inactive.
For CCn1c(SCC(=O)Nc2nc(C)c(C)s2)nc2cccnc21 the results were H69AR growth 86K inactive, Fibroblast inh inactive and HUVEC prolif 384 inactive.
Screening CCc1ccc(N2CC(C(=O)Nc3nccs3)CC2=O)cc1 (configuration not stated) returned H69AR growth 86K inactive, Fibroblast inh inactive, HUVEC prolif 384 inactive and Jurkat viability inactive.
